Data from ChEMBL document CHEMBL3244167, “Lysosomotropic agents. 1. Synthesis and cytotoxic action of lysosomotropic detergents” (J Med Chem, 1979).
Calls of active or inactive are those of the source. No cut-off for these calls is given here.

Experiments:
[1] = Cytotoxicity against mouse peritoneal macrophages assessed as LDH release at 100 ug/ml after 24 hrs (reference value: 4 to 9 %); format: functional, Peritoneal macrophage cell
[2] = physchem
[3] = Induction of cell lysis in ox RBC at 0.188 mM measured at 1 hr (reference value: 1.7 %); format: cell-based, Bos taurus, Erythrocyte; conditions: cattle, ox red blood cells; read-out: Activity
[4] = test system: WI-38; test: Cytotoxicity to human W138 cells; format: functional, cell-based
[5] = test system: Peritoneal macrophage cell; test: Induction of cell death in mouse peritoneal macrophages at 25 ug/ml; format: functional, cell-based
[6] = test system: Raji; test: Cytotoxicity to human Raji cells at 40 ug/ml after 3 days; format: functional, cell-based
[7] = Induction of cell lysis in ox RBC at 0.375 mM measured at 1 hr (reference value: 1.7 %); format: cell-based, Bos taurus, Erythrocyte; conditions: cattle, ox red blood cells; read-out: Activity
[8] = Induction of cell lysis in ox RBC at 0.375 mM measured at 4 hrs (reference value: 1.8 %); format: cell-based, Bos taurus, Erythrocyte; conditions: cattle, ox red blood cells; read-out: Activity
[9] = test system: Peritoneal macrophage cell; test: Induction of large vacuole formation in mouse peritoneal macrophages at 5 ug/ml; format: functional, cell-based
[10] = test system: MRC5; test: Cytotoxicity to human MRC5 cells; format: functional, cell-based
[11] = test system: HeLa; test: Cytotoxicity to human HeLa cells at 100 ug/ml after 24 hrs; format: functional, cell-based
[12] = test system: Mus musculus; test: Toxicity in mouse at 500 mg/kg, ip after 10 days; format: organism-based; set-up: dose 500 mg/kg, route intraperitoneal; conditions: in vivo, 240 h
Method in brief: (§1)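 Mice dosed ip; observed for 10 days.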

[13] = test system: P815; test: Induction of cell death in mouse P815 cells assessed as [51Cr] release at 100 ug/ml at 5 hrs (reference value: 10%); format: functional
[14] = Cytotoxicity against mouse peritoneal macrophages assessed as […] at 0.75 mM after 24 hrs (reference value: 10 %); format: functional, Peritoneal macrophage cell
Method in brief: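 Thioglycolate-stimulated mouse peritoneal macrophages, 2-4 × 10^6 cells/dish, in duplicate. Compound dosed from Me2SO solution at 1 µL/mL, final 0.750 mM; control Me2SO only. At 24 h, units of N-acetyl-β-D-glucosaminidase (lysosomal marker) and LDH (cytoplasmic marker) released into medium were measured, ±15%.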

[15] = test system: Raji; test: Cytotoxicity to human Raji cells; format: functional, cell-based
[16] = Induction of cell lysis in ox RBC at 0.188 mM measured at 4 hrs (reference value: 1.8 %); format: cell-based, Bos taurus, Erythrocyte; conditions: cattle, ox red blood cells; read-out: Activity
[17] = Induction of cell lysis in rabbit RBC at 0.188 to 0.375 mM measured at 1 to 4 hrs; format: cell-based, Oryctolagus cuniculus; conditions: erythrocyte, 375 µM
[18] = test system: RK13; test: Cytotoxicity to rabbit RK13 cells; format: functional, cell-based; conditions: Oryctolagus cuniculus
[19] = test system: Peritoneal macrophage cell; test: Induction of cell death in mouse peritoneal macrophages at 50 ug/ml; format: functional, cell-based
[20] = test system: Peritoneal macrophage cell; test: Induction of large vacuole formation in mouse peritoneal macrophages at 10 to 25 ug/ml; format: functional, cell-based
[21] = test system: Mus musculus; test: Toxicity in mouse at 250 mg/kg, ip after 10 days; format: organism-based; set-up: dose 250 mg/kg, route intraperitoneal; conditions: in vivo, 240 h; method in brief: as §1
[22] = test system: P815; test: Induction of cell death in mouse P815 cells assessed as [51Cr] release at 50 ug/ml at 5 hrs; format: functional
[23] = test system: P815; test: Induction of cell death in mouse P815 cells assessed as [51Cr] release at 1 ug/ml at 5 hrs; format: functional
[24] = test system: P815; test: Induction of cell death in mouse P815 cells assessed as [51Cr] release at 3 ug/ml at 5 hrs; format: functional
[25] = test system: P815; test: Induction of cell death in mouse P815 cells assessed as [51Cr] release at 9 ug/ml at 5 hrs; format: functional
[26] = test system: P815; test: Induction of cell death in mouse P815 cells assessed as [51Cr] release at 27 ug/ml at 5 hrs; format: functional
[27] = test system: Raji; test: Cytotoxicity to human Raji cells at 10 ug/ml after 3 days; format: functional, cell-based
[28] = test system: P815; test: Induction of cell death in mouse P815 cells assessed as [51Cr] release at 75 ug/ml at 5 hrs; format: functional
[29] = test system: MRC5; test: Cytotoxicity to human MRC5 cells at 10 ug/ml after 3 days; format: functional, cell-based
[30] = test system: P815; test: Induction of cell death in mouse P815 cells assessed as [51Cr] release at 25 ug/ml at 5 hrs; format: functional

CCCCCCCCCCCCCCCCCCNCC(F)(F)F
Activity [1]: 5% | pKa [2]: 4.7

Cn1ccnc1 [1-METHYLIMIDAZOLE]
pKa [2]: 7

CCCCCCCCCCCCNCC(F)(F)F
hemolysis at 1 h, 188 µM [3]: 4.2% | Activity [1]: 10% | Activity [4]: Active | Activity [5]: Active | Activity [6]: Active | hemolysis at 1 h, 375 µM [7]: 5.2% | hemolysis at 4 h, 375 µM [8]: 6.5% | Activity [9]: Active | Activity [10]: Active | Activity [11]: Active | Activity [12]: Non-toxic | Activity [13]: 21% | pKa [2]: 5.5 | Activity [14]: 27% | Activity [15]: Active | hemolysis at 4 h, 188 µM [16]: 7.3% | Activity [17]: Non-toxic | Activity [18]: Active

CCCCCCCCNCC(F)(F)F
Activity [1]: 7% | pKa [2]: 5.9 | Activity [14]: 19%

Cc1ccncc1
pKa [2]: 6

CCCCCCCCCCCCCc1ccncc1
Activity [4]: Active | Activity [19]: Active | Activity [6]: Active | Activity [20]: Active | Activity [10]: Active | Activity [12]: Non-toxic | Activity [13]: 10% | pKa [2]: 5.9 | Activity [15]: Active | Activity [18]: Active

CCCNCC(F)(F)F
Activity [1]: 10%

CCCCCCCCCCCCNCC(F)F
Activity [21]: Non-toxic | Activity [12]: Toxic | Activity [13]: 45% | pKa [2]: 7.5

CCCCCCCCCCCCn1ccnc1
Activity [22]: 94% | Activity [23]: 10% | Activity [24]: 11% | Activity [25]: 11% | Activity [26]: 93%

CCCCCCCCCn1ccnc1
pKa [2]: 6.6

CNCC(F)(F)F
pKa [2]: 6

CCCCCCCCCCCCCc1ccccn1
pKa [2]: 5.6

CCCCCCCCCCNCC(F)(F)F
Activity [1]: 12% | Activity [14]: 32%

CCCCCNCC(F)(F)F
Activity [1]: 4% | Activity [14]: 14%

CCCCCCCCCCCCCCCCNCC(F)(F)F
Activity [1]: 63% | pKa [2]: 5.2

CCCCCCCCCCCCN1CCOCC1
Activity [27]: Active | Activity [22]: 14% | Activity [13]: 85% | pKa [2]: 7.6 | Activity [28]: 15% | Activity [29]: Active | Activity [30]: 13%

CCCCCCCCCCCCCCNCC(F)(F)F
Activity [1]: 5% | Activity [14]: 25%

CCCCCCCCCCCCN [DODECYLAMINE]
hemolysis at 1 h, 188 µM [3]: 100% | hemolysis at 1 h, 375 µM [7]: 100% | hemolysis at 4 h, 375 µM [8]: 100% | hemolysis at 4 h, 188 µM [16]: 100%
